From the M2OR odorant receptor database

Key:
Details in all cases: stereoisomer not certain
UniProt A2ATE5 = target: T1, UniProt A2ATE5
T1 sequence (whole entry): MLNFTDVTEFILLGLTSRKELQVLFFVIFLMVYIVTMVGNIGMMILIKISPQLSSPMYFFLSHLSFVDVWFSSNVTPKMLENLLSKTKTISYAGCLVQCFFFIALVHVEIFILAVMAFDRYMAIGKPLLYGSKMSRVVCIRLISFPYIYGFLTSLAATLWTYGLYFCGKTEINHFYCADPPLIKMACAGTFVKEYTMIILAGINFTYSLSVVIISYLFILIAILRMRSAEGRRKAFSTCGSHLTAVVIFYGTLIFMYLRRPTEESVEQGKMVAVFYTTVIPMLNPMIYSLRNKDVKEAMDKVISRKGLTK
How it was run: (§1)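 Assay methods differ from source to source, frequently being transient luciferase assays in mammalian cell lines. For each receptor–molecule pair, the label responsive (active) applies when the original authors judged the measured signal statistically different from baseline, and non-responsive (inactive) applies otherwise.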

UniProt A2AVB0 = target: T2, UniProt A2AVB0
T2 sequence (whole entry): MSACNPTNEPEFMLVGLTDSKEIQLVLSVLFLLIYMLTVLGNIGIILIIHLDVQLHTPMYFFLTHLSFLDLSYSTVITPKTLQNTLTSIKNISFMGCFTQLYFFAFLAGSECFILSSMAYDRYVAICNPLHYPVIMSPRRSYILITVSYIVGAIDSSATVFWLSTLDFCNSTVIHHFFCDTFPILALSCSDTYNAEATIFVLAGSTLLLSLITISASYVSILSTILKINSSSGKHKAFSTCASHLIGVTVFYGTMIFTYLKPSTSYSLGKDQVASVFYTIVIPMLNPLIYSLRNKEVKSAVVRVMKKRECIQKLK
How it was run: as §1

UniProt A2AVB5 = target: T3, UniProt A2AVB5
T3 sequence (whole entry): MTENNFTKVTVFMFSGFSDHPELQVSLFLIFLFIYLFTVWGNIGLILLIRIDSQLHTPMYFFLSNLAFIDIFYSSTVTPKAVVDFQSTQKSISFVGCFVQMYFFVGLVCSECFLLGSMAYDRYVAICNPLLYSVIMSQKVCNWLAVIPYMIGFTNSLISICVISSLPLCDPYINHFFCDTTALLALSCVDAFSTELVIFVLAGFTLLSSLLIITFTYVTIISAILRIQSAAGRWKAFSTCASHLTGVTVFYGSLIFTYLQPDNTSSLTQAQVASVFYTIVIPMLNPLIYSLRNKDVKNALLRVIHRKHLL
How it was run: as §1

UniProt B2RVX8 = target: T4, UniProt B2RVX8
T4 sequence (whole entry): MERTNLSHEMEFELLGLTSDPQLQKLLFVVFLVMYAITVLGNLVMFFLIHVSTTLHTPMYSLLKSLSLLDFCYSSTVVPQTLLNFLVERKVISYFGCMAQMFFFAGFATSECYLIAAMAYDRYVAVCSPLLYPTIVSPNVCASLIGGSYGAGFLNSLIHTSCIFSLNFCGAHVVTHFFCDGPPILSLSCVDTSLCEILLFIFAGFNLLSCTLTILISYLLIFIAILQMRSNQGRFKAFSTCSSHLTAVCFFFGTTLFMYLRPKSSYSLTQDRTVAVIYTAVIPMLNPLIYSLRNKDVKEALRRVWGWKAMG
How it was run: as §1

UniProt E9PVX1 = target: T5, UniProt E9PVX1
T5 sequence (whole entry): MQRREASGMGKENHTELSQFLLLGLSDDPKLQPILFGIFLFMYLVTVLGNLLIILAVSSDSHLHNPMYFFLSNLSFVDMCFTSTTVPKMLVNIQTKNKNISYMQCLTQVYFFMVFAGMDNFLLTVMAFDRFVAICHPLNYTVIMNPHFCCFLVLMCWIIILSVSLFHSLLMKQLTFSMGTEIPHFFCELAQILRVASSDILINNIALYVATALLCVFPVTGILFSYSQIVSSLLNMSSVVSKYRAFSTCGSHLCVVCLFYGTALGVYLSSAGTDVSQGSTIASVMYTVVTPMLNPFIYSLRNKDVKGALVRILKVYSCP
How it was run: as §1

UniProt E9PZ66 = target: T6, UniProt E9PZ66
T6 sequence (whole entry): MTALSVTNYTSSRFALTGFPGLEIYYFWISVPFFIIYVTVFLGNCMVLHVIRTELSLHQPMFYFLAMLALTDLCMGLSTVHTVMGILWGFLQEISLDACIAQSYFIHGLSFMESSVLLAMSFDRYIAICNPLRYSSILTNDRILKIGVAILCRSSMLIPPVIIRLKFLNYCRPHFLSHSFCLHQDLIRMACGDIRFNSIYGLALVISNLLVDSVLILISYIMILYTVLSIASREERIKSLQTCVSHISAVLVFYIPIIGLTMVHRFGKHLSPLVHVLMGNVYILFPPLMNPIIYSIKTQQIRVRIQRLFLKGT
How it was run: as §1

UniProt E9Q4X7 = target: T7, UniProt E9Q4X7
T7 sequence (whole entry): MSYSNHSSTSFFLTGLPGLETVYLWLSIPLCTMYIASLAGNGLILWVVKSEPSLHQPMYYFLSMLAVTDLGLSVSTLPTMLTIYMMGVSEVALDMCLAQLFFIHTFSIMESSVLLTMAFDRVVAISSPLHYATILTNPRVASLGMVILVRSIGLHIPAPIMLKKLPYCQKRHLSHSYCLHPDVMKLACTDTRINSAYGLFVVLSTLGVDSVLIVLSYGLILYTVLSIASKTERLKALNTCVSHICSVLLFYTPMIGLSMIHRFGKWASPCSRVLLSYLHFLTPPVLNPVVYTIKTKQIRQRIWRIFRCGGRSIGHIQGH
How it was run: as §1

UniProt E9Q546 = target: T8, UniProt E9Q546
T8 sequence (whole entry): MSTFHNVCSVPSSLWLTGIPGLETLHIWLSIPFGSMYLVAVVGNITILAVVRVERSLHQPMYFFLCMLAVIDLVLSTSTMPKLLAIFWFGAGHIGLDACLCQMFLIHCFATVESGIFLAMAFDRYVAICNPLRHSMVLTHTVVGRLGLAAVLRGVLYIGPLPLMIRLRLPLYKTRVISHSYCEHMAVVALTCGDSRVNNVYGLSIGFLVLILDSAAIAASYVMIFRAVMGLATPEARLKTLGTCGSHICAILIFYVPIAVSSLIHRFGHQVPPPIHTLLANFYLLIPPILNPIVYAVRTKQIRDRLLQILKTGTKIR
How it was run: as §1

UniProt E9Q6Z7 = target: T9, UniProt E9Q6Z7
T9 sequence (whole entry): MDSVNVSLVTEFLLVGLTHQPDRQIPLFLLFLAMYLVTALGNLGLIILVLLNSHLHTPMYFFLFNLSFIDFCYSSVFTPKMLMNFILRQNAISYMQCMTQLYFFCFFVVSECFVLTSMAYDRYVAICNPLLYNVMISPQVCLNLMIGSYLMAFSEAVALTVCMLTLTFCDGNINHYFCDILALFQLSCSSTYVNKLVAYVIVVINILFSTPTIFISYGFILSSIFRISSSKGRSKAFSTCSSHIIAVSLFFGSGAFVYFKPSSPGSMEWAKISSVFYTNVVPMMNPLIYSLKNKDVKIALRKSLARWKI
How it was run: as §1

UniProt K7N609 = target: T10, UniProt K7N609
T10 sequence (whole entry): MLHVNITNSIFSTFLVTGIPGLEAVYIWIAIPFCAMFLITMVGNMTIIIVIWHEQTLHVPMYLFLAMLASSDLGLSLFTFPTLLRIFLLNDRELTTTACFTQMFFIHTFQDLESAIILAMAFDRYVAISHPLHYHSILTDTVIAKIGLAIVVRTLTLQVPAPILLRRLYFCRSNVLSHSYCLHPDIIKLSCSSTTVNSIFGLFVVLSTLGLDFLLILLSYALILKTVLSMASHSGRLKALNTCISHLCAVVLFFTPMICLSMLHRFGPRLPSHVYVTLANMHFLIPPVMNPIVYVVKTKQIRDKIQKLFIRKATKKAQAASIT
How it was run: as §1

Measured: odorant receptor agonist call

CC(C)=CCCC(C)=CCO
inactive: all assays above

CC(=O)Oc1ccccc1
inactive: all assays above

CCCCCC(C=O)=Cc1ccccc1
not listed: UniProt A2AVB5 | UniProt B2RVX8 | UniProt K7N609
inactive: all other assays above

O=C(O)CCCCCCCCC(=O)O
not listed: UniProt A2AVB5 | UniProt B2RVX8 | UniProt K7N609
inactive: all other assays above
